Source: ChEMBL document CHEMBL1938366, “Synthesis and biological activity of novel barbituric and thiobarbituric acid derivatives against non-alcoholic fatty liver disease” (Eur J Med Chem, 2011)
Activity calls are given as the source filed them. The rule behind the calls is not given here.

Legend:
3T3-L1 [1] = assay: Induction of adipogenesis in mouse 3T3L1 cells assessed as increase of adiponectin level at 10 uM after 8 to 12 days (reference value: 843.78 +/- 20.61 ng/ml); format: functional
3T3-L1 [2] = assay: Cytotoxicity against mouse 3T3L1 cells assessed as glucose consumption at 10 uM by MTT assay; format: cell-based; conditions: 3t3-l1, 10 µM
3T3-L1 [3] = assay: Induction of adipogenesis in mouse 3T3L1 cells assessed as increase of adiponectin expression at 10 uM after 8 to 12 days relative to control; format: functional
3T3-L1 [4] = assay: Induction of adipogenesis in mouse 3T3L1 cells assessed as decrease of leptin level at 10 uM after 24 hrs (reference value: 3089.21 +/- 33.37 pg/ml); format: functional
Rattus norvegicus [5] = assay: Hepatoprotective activity against high fat/high calorie diet-induced non-alcoholic fatty liver disease in Wistar rat assessed as decrease in liver/body weight ratio at 50 mg/kg, po qd for 4 weeks (reference value: 4.95 %); format: functional; design: scale not given: the % may be the effect or the level left
Rattus norvegicus [6] = assay: Toxicity in high fat/high calorie diet-induced non-alcoholic fatty liver disease Wistar rat model assessed as physiological signs of toxicity at 50 mg/kg, po qd for 4 weeks; format: organism-based; design: dose 50 mg/kg, route oral; conditions: in vivo, 672 h
Rattus norvegicus [7] = assay: Hepatoprotective activity against high fat/high calorie diet-induced non-alcoholic fatty liver disease in Wistar rat assessed as decreased triglyceride levels at 50 mg/kg, po qd for 4 weeks by radioimmunoassay (reference value: 2.38 +/- 1.20 mM); format: functional
Rattus norvegicus [8] = assay: Hepatoprotective activity against high fat/high calorie diet-induced non-alcoholic fatty liver disease in Wistar rat assessed as insulin at 50 mg/kg, po qd for 4 weeks (reference value: 36.32 +/- 2.97 uU/ml); format: functional
Rattus norvegicus [9] = assay: Toxicity in high fat/high calorie diet-induced non-alcoholic fatty liver disease Wistar rat model assessed as abnormal behavioral at 50 mg/kg, po qd for 4 weeks; format: organism-based; design: dose 50 mg/kg, route oral; conditions: in vivo, 672 h
Rattus norvegicus [10] = assay: Hepatoprotective activity against high fat/high calorie diet induced NAFLD in Wistar rat assessed as restoration of liver cells at 50 mg/kg, po qd for 4 weeks by oil red O and H & E staining; format: functional, organism-based; design: dose 50 mg/kg
In short: (§1)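 Male Wistar rats on a high-fat/high-calorie diet were given compound orally at 50 mg/kg once daily for 4 weeks, suspended in Tween 80 and 5% saline. Liver sections were then stained with Oil Red O and H&E and compared against normal-diet and untreated diet-model rats.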

Rattus norvegicus [11] = assay: Hepatoprotective activity against high fat/high calorie diet-induced non-alcoholic fatty liver disease in Wistar rat assessed as decreased LDL cholesterol levels at 50 mg/kg, po qd for 4 weeks by radioimmunoassay (reference value: 0.97 +/- 0.31 mM); format: functional
Rattus norvegicus [12] = assay: Hepatoprotective activity against high fat/high calorie diet-induced non-alcoholic fatty liver disease in Wistar rat assessed as decreased HDL cholesterol levels at 50 mg/kg, po qd for 4 weeks by radioimmunoassay (reference value: 1.20 +/- 0.43 mM); format: functional
Rattus norvegicus [13] = assay: Hepatoprotective activity against high fat/high calorie diet-induced non-alcoholic fatty liver disease in Wistar rat assessed as decreased liver weight at 50 mg/kg, po qd for 4 weeks (reference value: 21.4 +/- 3.1 g); format: functional
Rattus norvegicus [14] = assay: Hepatoprotective activity against high fat/high calorie diet-induced non-alcoholic fatty liver disease in Wistar rat assessed as HOMA-IR levels at 50 mg/kg, po qd for 4 weeks (reference value: 15.31 +/- 0.22); format: functional
Rattus norvegicus [15] = assay: Hepatoprotective activity against high fat/high calorie diet-induced non-alcoholic fatty liver disease in Wistar rat assessed as reduction of fat accumulation in liver cells at 50 mg/kg, po qd for 4 weeks by oil red O and H & E staining; format: functional, organism-based; design: dose 50 mg/kg; in short: as §1
Rattus norvegicus [16] = assay: Hepatoprotective activity against high fat/high calorie diet-induced non-alcoholic fatty liver disease in Wistar rat assessed as serum adiponectin levels at 50 mg/kg, po qd for 4 weeks (reference value: 10.49 +/- 2.59 ng/ml); format: functional
Rattus norvegicus [17] = assay: Hepatoprotective activity against high fat/high calorie diet-induced non-alcoholic fatty liver disease in Wistar rat assessed as decreased body weight at 50 mg/kg, po qd for 4 weeks (reference value: 431 +/- 19.4 g); format: functional
Rattus norvegicus [18] = assay: Hepatoprotective activity against high fat/high calorie diet-induced non-alcoholic fatty liver disease in Wistar rat assessed as serum leptin levels at 50 mg/kg, po qd for 4 weeks (reference value: 7.59 +/- 2.36 ng/ml); format: functional
Rattus norvegicus [19] = assay: Hepatoprotective activity against high fat/high calorie diet-induced non-alcoholic fatty liver disease in Wistar rat assessed as decreased visceral fat assessed per 100 gram of body weight at 50 mg/kg, po qd for 4 weeks (reference value: 4.95 +/- 0.95 g/100g BW); format: functional
Rattus norvegicus [20] = assay: Hepatoprotective activity against high fat/high calorie diet-induced non-alcoholic fatty liver disease in Wistar rat assessed as decreased ALT levels at 50 mg/kg, po qd for 4 weeks (reference value: 47.52 +/- 4.98 u/l); format: functional
Rattus norvegicus [21] = assay: Hepatoprotective activity against high fat/high calorie diet-induced non-alcoholic fatty liver disease in Wistar rat assessed as decreased FBS at 50 mg/kg, po qd for 4 weeks by radioimmunoassay (reference value: 9.23 +/- […] mM); format: functional
HepG2 [22] = assay: Cytotoxicity against human HepG2 cells assessed as glucose consumption at 10 uM by MTT assay in presence of insulin; format: cell-based; conditions: hepg2, 10 µM
In short: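 HepG2 cells; glucose consumption measured with insulin co-present at 0.1 µM. Full procedure given in supplementary data (S3).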

HepG2 [23] = assay: Cytotoxicity against human HepG2 cells assessed as glucose consumption at 10 uM by MTT assay; format: cell-based; conditions: hepg2, 10 µM

Compound	Activity (3T3-L1 [1]) [ng/mL]	Activity (3T3-L1 [2])	Activity (3T3-L1 [3]) [%]	Activity (3T3-L1 [4]) [pg/mL]	other results
O=C(COc1ccc(C=C2C(=O)NC(=O)NC2=O)cc1)Nc1ccc(F)c(F)c1	1322.02	Non-toxic	143.8	1571.98	–
O=C(COc1ccc(C=C2C(=O)NC(=O)NC2=O)cc1)Nc1ccccn1	1639.61	Non-toxic	180.32	1271.98	Activity (Rattus norvegicus [5]): 4.34%; Activity (Rattus norvegicus [6]): Non-toxic; Activity (Rattus norvegicus [7]): 1.02 mM; Activity (Rattus norvegicus [8]): 33.43 uU/ml; Activity (Rattus norvegicus [9]): Non-toxic; Activity (Rattus norvegicus [10]): Active; Activity (Rattus norvegicus [11]): 0.18 mM; Activity (Rattus norvegicus [12]): 1.11 mM; Activity (Rattus norvegicus [13]): 16 g; Activity (Rattus norvegicus [14]): 7.03; Activity (Rattus norvegicus [15]): Active; Activity (Rattus norvegicus [16]): 12.53 µg/mL; Activity (Rattus norvegicus [17]): 360.5 g; Activity (Rattus norvegicus [18]): 6 ng/mL; Activity (Rattus norvegicus [19]): 3.98 g; Activity (Rattus norvegicus [20]): 33.06 U/L; Activity (Rattus norvegicus [21]): 4.73 mM
CN(CCOc1ccc(CC2SC(=O)NC2=O)cc1)c1ccccn1 (stereo not drawn) [ROSIGLITAZONE]	1324.73	–	157.31	1773.67	Activity (HepG2 [22]): 29.41%; Activity (HepG2 [23]): 15.58%
Cc1ccc(NC(=O)COc2ccc(C=C3C(=O)NC(=S)NC3=O)cc2)nc1	1239.44	Non-toxic	146.94	1514.81	–
O=C(COc1ccc(C=C2C(=O)NC(=O)NC2=O)cc1)Nc1ccccc1	1111.73	Non-toxic	135.18	1856.32	–
